Test results published in ChEMBL document CHEMBL1129750, “Bicyclic N-hydroxyurea inhibitors of 5-lipoxygenase: pharmacodynamic, pharmacokinetic, and in vitro metabolic studies characterizing N-hydroxy-N-(2,3-dihydro-6-(phenylmethoxy)-3-benzofuranyl)urea” (J Med Chem, 1996).
Blank lines part the entries; values can stand above or below the molecule they belong to. The source made the active and inactive calls. The rule behind the calls is not given here.

Experiments:
Canis familiaris = assay: Compound was administered intravenously in dog to evaluate plasma clearance values; format: ADME, organism-based, Canis lupus familiaris; conditions: in vivo, iv
Outline: (§1)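 IV infusion over 15 min via saphenous (monkey) or cephalic (dog) vein catheter, 1–1.4 mg/kg in 7.5% (w/v) aqueous (2-hydroxypropyl)-β-cyclodextrin; male cynomolgus monkeys and beagle dogs, N = 3. Chilled plasma analysed by HPLC. Noncompartmental parameters were estimated per animal and then averaged. CLp = dose/AUC, with AUC by linear/log-linear trapezoidal rule.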

[1] = Compound was administered intravenously in monkey to evaluate plasma clearance values; format: ADME, organism-based; conditions: simiiformes, in vivo, iv; outline: as §1
Mus musculus [2] = assay: Compound was administered intravenously in mouse to evaluate half life; ID= Iinsufficient data to calculate parameter.; format: ADME, organism-based; conditions: in vivo, iv
Outline: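 Male CD-1 mice given 0.5 mg/kg IV by lateral tail vein over 5–10 s, in ethanol/propylene glycol 30:70 v/v; N = 3 per time point with terminal sampling under ether. Plasma HPLC, LOQ 0.05 μg/mL. Mean concentration per time point before noncompartmental analysis. Half-life from slope of log-concentration profile; CLp = dose/AUC.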

[3] = molecular target: T1, Polyunsaturated fatty acid 5-lipoxygenase (Rattus norvegicus, UniProt P12527); assay: Inhibitory activity against rat 5-lipoxygenase by using continuous oxygen consumption assay.
T1 sequence (P12527 whole entry): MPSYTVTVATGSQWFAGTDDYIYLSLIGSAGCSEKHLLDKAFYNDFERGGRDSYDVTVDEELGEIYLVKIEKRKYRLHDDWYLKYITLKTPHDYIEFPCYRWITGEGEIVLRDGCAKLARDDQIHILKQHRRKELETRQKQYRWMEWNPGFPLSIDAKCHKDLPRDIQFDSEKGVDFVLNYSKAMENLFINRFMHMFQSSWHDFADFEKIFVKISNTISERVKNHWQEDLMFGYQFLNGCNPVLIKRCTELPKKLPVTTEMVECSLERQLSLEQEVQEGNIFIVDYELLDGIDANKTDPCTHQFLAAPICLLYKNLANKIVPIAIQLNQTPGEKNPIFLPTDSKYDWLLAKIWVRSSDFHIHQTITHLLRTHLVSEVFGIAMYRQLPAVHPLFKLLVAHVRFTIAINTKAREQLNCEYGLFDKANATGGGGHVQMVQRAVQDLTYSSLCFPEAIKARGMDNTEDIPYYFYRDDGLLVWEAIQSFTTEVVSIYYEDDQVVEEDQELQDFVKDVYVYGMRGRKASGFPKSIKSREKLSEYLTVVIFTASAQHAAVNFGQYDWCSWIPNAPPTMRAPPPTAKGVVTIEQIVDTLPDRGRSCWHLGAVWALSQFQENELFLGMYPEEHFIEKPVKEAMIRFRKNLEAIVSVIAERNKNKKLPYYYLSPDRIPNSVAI
Outline: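 Semipurified cytosolic 5-LO from rat basophilic leukemia (RBL-1) cells; continuous oxygen-electrode assay of oxygen consumption; IC50.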

Mus musculus [4] = organism: Mus musculus; assay: Compound was tested to inhibit Leukotriene formation in A-23187-stimulated mouse whole blood using […] ex vivo, activity expressed as percent of control; NS=No Stastistical Significance; format: functional, organism-based
[5] = molecular target: T2, Polyunsaturated fatty acid 5-lipoxygenase (Mus musculus) (UniProt P48999); assay: Inhibition of leukotriene formation in A-23187-stimulated mouse whole blood using […] ex vivo, activity expressed as percent of control.; format: functional, tissue-based; set-up: scale not given: the % may be the effect or the level left
T2 sequence (whole entry): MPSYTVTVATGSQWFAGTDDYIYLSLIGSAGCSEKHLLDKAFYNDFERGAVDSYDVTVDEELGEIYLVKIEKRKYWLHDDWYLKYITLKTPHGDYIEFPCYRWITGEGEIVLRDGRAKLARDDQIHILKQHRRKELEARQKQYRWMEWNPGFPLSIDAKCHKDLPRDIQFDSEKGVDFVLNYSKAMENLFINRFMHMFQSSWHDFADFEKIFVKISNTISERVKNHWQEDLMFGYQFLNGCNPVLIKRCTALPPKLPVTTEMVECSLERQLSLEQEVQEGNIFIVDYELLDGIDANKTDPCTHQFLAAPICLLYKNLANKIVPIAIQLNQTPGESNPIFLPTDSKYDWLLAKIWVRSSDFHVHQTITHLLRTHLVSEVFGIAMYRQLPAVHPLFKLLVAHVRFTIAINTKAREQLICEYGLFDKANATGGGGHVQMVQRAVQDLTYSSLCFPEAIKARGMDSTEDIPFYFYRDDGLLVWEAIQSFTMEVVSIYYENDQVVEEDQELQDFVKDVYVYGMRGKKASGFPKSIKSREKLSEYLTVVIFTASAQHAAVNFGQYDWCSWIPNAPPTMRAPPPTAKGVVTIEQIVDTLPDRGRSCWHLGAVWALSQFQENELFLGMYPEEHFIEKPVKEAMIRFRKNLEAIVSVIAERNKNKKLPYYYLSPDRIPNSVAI

Mus musculus [6] = organism: Mus musculus; assay: Compound was tested to inhibit Leukotriene formation in A-23187-stimulated mouse whole blood using […] ex vivo; format: functional
Mus musculus [7] = organism: Mus musculus; assay: Percentage inhibition of LTB4 formation after 6 hr in mouse; format: functional
Mus musculus [8] = assay: Maximum inhibition of LTB4 formation at dose 15 mg/kg in mouse; format: functional
Mus musculus [9] = assay: Compound was tested to inhibit Leukotriene formation in mouse sensitized with 1BD8 cells after 7 hr of compound administration, activity expressed as percent of control; format: functional; set-up: concentration or dose not given beside the values
Mus musculus [10] = organism: Mus musculus; assay: Inhibition of Leukotriene formation in mouse adoptive peritoneal anaphylaxis assay ex vivo; format: functional
Mus musculus [11] = assay: Maximum inhibition of LTB4 at dose 3 mg/kg in mouse; format: functional
Mus musculus [12] = assay: Percentage inhibition of LTB4 after 6 hr at dose 3 mg/kg in mouse; NS=No Stastistical Significance; format: functional, organism-based; set-up: dose 3 mg/kg
Mus musculus [13] = organism: Mus musculus; assay: Glucuronidation rates in mouse liver microsomes; format: functional
Outline: (§2)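 Liver microsomes (fresh male CD-1 mouse >10 weeks, or frozen human donor) at 0.25–1.0 mg/mL protein. Incubated with 2.5 mM substrate, 15 mM [14C]UDP-glucuronic acid, 10 mM MgCl2 and 2% BSA in 100 mM sodium phosphate pH 7.4, at 37 °C for 1–4 h. Stopped with 20% acetonitrile; glucuronide quantified by HPLC. Mean of duplicates.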

Homo sapiens [14] = organism: Homo sapiens; assay: Glucuronidation rates in human liver microsomes; format: functional; outline: as §2
Homo sapiens [15] = organism: Homo sapiens; assay: Compound was tested to inhibit Leukotriene formation in A-23187-stimulated human whole blood using LTB4 specific RIA in vitro; format: functional
Outline: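 Human whole blood stimulated with A23187; LTB4 measured by specific radioimmunoassay. IC50 with 95% confidence limits from linear regression.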

Mus musculus [16] = assay: Maximum inhibition of LTB4 at dose 6 mg/kg in mouse; format: functional
Mus musculus [17] = assay: Percentage inhibition of LTB4 after 6 hr at dose 6 mg/kg in mouse; format: functional
[18] = Mus musculus, Blood, read-out: ED50

Clp (Canis familiaris): 10.9 mL/min
Clp [1]: 10.3 mL/min
T1/2 (Mus musculus [2]): Insufficient data
Compound: NC(=O)N(O)C1COc2cc(OCc3ccccc3)ccc21 (single isomer, unassigned; (-)) [listing 1 of 2 here]

IC50 [3]: 0.62 µM
Compound: NC(=O)N(O)C1CCc2cc(OCc3ccccc3)ccc21 (stereo in doubt; (-)2a)

IC50 [3]: 1.7 µM
Compound: Cc1c2n(c3ccc(C(C)C)cc13)CCC2N(O)C(N)=O (centres undefined)
Activity (Mus musculus [4]): inactive

IC50 [3]: 0.6 µM
Compound: NC(=O)N(O)C1CCCc2cc(CCc3ccccc3)ccc21 (centres undefined)
Activity (Mus musculus [4]): inactive

IC50 [3]: 0.91 µM
Activity [5]: -44%
Compound: NC(=O)N(O)C1CCCc2c(OCc3ccccc3)cccc21 (centres undefined)

IC50 [3]: 3.3 µM
Activity [5]: -56%
Compound: NC(=O)N(O)C1COc2cc(Oc3ccccc3)ccc21 (centres undefined)

IC50 [3]: 5.6 µM
Compound: NC(=O)N(O)C1CCc2cccc(Oc3ccccc3)c21 (centres undefined)

IC50 [3]: 1.8 µM
Compound: NC(=O)N(O)C1CCCc2cc(OCc3ccccc3)ccc21 (stereo in doubt; 3a) [listing 1 of 2 here]
ED50 (Mus musculus [6]; [18]): 9.9 mg/kg
Inhibition (Mus musculus [7]): 67%
Max inhibition (Mus musculus [8]): 61

IC50 [3]: 0.65 µM
Activity [5]: -68%
Compound: NC(=O)N(O)C1CCn2c1cc1cc(OCc3ccccc3)ccc12 (centres undefined)
Activity (Mus musculus [9]): -8%
ED50 (Mus musculus [6]; [18]): 1.8 mg/kg
ED50 (Mus musculus [10]): 1.8 mg/kg

Activity [5]: -67%
Compound: NC(=O)N(O)C1CCCc2cc(OCc3ccccc3)ccc21 (stereo in doubt; 3a) [listing 2 of 2 here]

IC50 [3]: 3.5 µM
Activity [5]: -64%
Compound: NC(=O)N(O)C1COc2ccc(Oc3ccccc3)cc21 (centres undefined)
ED50 (Mus musculus [6]; [18]): 1.9 mg/kg
Max inhibition (Mus musculus [11]): 67
inhibition (Mus musculus [12]): inactive

Compound: NC(=O)N(O)C1COc2cc(OCc3ccccc3)ccc21 (single isomer, unassigned; (-)) [listing 2 of 2 here]
Rate of formation (nM (mg of protein)-1) (Mus musculus [13]): 5.9
Rate of formation (nM (mg of protein)-1) (Homo sapiens [14]): 60.3

IC50 (Homo sapiens [15]): 4.3 µM
Compound: NC(=O)N(O)C1COc2cc(OCc3ccccc3)ccc21 (stereo in doubt; 1a) [listing 1 of 2 here]
Activity (Mus musculus [9]): -55%
ED50 (Mus musculus [6]): 3.9 mg/kg
Max inhibition (Mus musculus [16]): 91
inhibition in vivo at 6 mg/kg (Mus musculus [17]): 87%
ED50 (Mus musculus [10]; Mus musculus): 3.9 mg/kg

IC50 [3]: 1.4 µM
Compound: COc1ccc(COc2ccc3c(c2)CCC3N(O)C(N)=O)cc1 (centres undefined)
Activity (Mus musculus [4]): inactive

IC50 [3]: 4.2 µM
Compound: NC(=O)N(O)C1COc2c1ccc1ccccc21 (centres undefined)

IC50 [3]: 0.5 µM
Compound: NC(=O)N(O)C1CCCc2cc(OCc3ccc4ccccc4c3)ccc21 (centres undefined)
Activity (Mus musculus [4]): inactive

Activity [5]: -26%
Compound: Cc1c2n(c3ccc(Oc4ccccc4)cc13)CCC2N(O)C(N)=O (centres undefined)

Activity [5]: -85%
Compound: NC(=O)N(O)C1CCc2cc(OCc3ccccc3)ccc21 (stereo in doubt; 2a)

Activity [5]: -100%
Compound: NC(=O)N(O)C1COc2cc(OCc3ccccc3)ccc21 (stereo in doubt; 1a) [listing 2 of 2 here]

IC50 [3]: 48 µM
Compound: COc1ccc2c(c1)CCCC2N(O)C(N)=O (centres undefined)
Activity (Mus musculus [4]): inactive

IC50 [3]: 2.7 µM
Activity [5]: -73%
Compound: COc1ccc(COc2ccc3c(c2)OCC3N(O)C(N)=O)cc1 (centres undefined)
ED50 (Mus musculus [6]; [18]): 9.8 mg/kg
